Where a SMILES comes first, the peptide text is derived from it. [ ]: non-standard residue; d: D form. The star is where a group is joined. Cyclohexylacetyl(1-SH) = O=C(CC1(S)CCCCC1)*; Ac6c = NC1(C(=O)O)CCCCC1
Tests used:
Rattus norvegicus [1] = organism: Rattus norvegicus; experiment: Compound was evaluated for in vitro uterotonic activity in the absence of magnesium ions in female wistar rats; format: functional; settings: for Kb: read-out: pA2 (converted)
Method in brief: (§1)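 Uterus from Wistar females estrogenized 48 h beforehand, tested in vitro in the absence of magnesium ions. Synthetic oxytocin was the standard. Dose–response curves built from single additions, or cumulatively without washing between increasing doses. Values are means of three to five separate experiments.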

Rattus norvegicus [2] = organism: Rattus norvegicus; experiment: (§2) Compound was evaluated for vasopressor activity in phenoxybenzamine-treated male rats; format: functional, organism-based; settings: read-out: pA2 (converted)
Method in brief: (§3)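 Pressor response measured in phenoxybenzamine-treated male Wistar rats, with synthetic arginine vasopressin as standard. Dose–response curves built from single administrations, or cumulatively without washing between increasing doses. Values are means of three to five separate experiments.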

Rattus norvegicus [3] = organism: Rattus norvegicus; experiment: Compound was evaluated for antidiuretic activity with t1/2 of 200 min in male rats by modified Burn test; format: functional, Urine
Rattus norvegicus [4] = organism: Rattus norvegicus; experiment: Compound was evaluated for antidiuretic activity with t1/2 of 60 in male rats by modified Burn test; format: functional, Urine
Rattus norvegicus [5] = organism: Rattus norvegicus; experiment: as §2; format: functional; method in brief: as §3
Rattus norvegicus [6] = organism: Rattus norvegicus; experiment: Compound was evaluated for in vitro uterotonic activity in the absence of magnesium ions in female wistar rats; range is 1.5-5.1; format: functional; method in brief: as §1
Rattus norvegicus [7] = organism: Rattus norvegicus; experiment: Compound was evaluated for antidiuretic activity with t1/2 of 60 min in male rats by modified Burn test; range is 800-50000; format: functional, Urine
Rattus norvegicus [8] = organism: Rattus norvegicus; experiment: Compound was evaluated for antidiuretic activity with t1/2 of 60 min in male rats by modified Burn test; range is 750-900; format: functional, Urine
Rattus norvegicus [9] = organism: Rattus norvegicus; experiment: Compound was evaluated for antidiuretic activity with t1/2 of 60 min in male rats by modified Burn test; range is 114-257; format: functional, Urine
Rattus norvegicus [10] = organism: Rattus norvegicus; experiment: Compound was evaluated for vasopressor activity in phenoxybenzamine-treated male rats; range is 346-370; format: functional; method in brief: as §3
Rattus norvegicus [11] = organism: Rattus norvegicus; experiment: Compound was evaluated for in vitro uterotonic activity in the absence of magnesium ions in female wistar rats; range is 27-63; format: functional; method in brief: as §1
Rattus norvegicus [12] = organism: Rattus norvegicus; experiment: Compound was evaluated for antidiuretic activity with t1/2 of 60 min in male rats by modified Burn test; range is 1300-1745; format: functional, Urine

Row | Compound | Kb (Rattus norvegicus [1]) [nM] | Activity (Rattus norvegicus [3]) [IU/mg] | Activity (Rattus norvegicus [4]) [IU/mg] | Activity (Rattus norvegicus [5]) [IU/mg] | Activity (Rattus norvegicus [1]) [IU/mg] | also measured
1 | CC(C)[C@H](NC(=O)[C@H](Cc1ccccc1)NC(=O)C1(NC(=O)CCS)CCCCC1)C(=O)N[C@@H](CC(N)=O)C(=O)N[C@@H](CS)C(=O)N1CCC[C@H]1C(=O)N[C@H](CCCN=C(N)N)C(=O)NCC(N)=O | 15.5 | ~50000 | ~4500 | – | – | Kb (Rattus norvegicus [2]): 724 nM
2 | NC(=O)CC[C@H](NC(=O)C1(NC(=O)[C@H](Cc2ccc(O)cc2)NC(=O)[C@@H](N)CS)CCCCC1)C(=O)N[C@@H](CC(N)=O)C(=O)N[C@@H](CS)C(=O)N1CCC[C@H]1C(=O)N[C@H](CCCN=C(N)N)C(=O)NCC(N)=O | – | ~1.4 | ~0.1 | 0 | 0 | –
3 | NC(=O)CC[C@H](NC(=O)[C@H](Cc1ccccc1)NC(=O)C1(NC(=O)CCS)CCCCC1)C(=O)N[C@@H](CC(N)=O)C(=O)N[C@@H](CS)C(=O)N1CCC[C@H]1C(=O)N[C@H](CCCN=C(N)N)C(=O)NCC(N)=O | 316 | ~50000 | ~4500 | – | 0.31 | –
4 | NC(=O)CC[C@H](NC(=O)C1(NC(=O)[C@H](Cc2ccc(O)cc2)NC(=O)CCS)CCCCC1)C(=O)N[C@@H](CC(N)=O)C(=O)N[C@@H](CS)C(=O)N1CCC[C@H]1C(=O)N[C@H](CCCN=C(N)N)C(=O)NCC(N)=O | – | – | <4 | 0 | 0 | –
5 | NC(=O)CC[C@H](NC(=O)[C@H](Cc1ccccc1)NC(=O)[C@H](Cc1ccc(O)cc1)NC(=O)CCS)C(=O)N[C@@H](CC(N)=O)C(=O)N[C@@H](CS)C(=O)N1CCC[C@H]1C(=O)N[C@H](CCCN=C(N)N)C(=O)NCC(N)=O | – | – | – | – | – | Activity (Rattus norvegicus [6]): <5.1 IU/mg; Activity (Rattus norvegicus [7]): <50000 IU/mg
6 | NC(=O)CC[C@H](NC(=O)C1(NC(=O)[C@H](Cc2ccc(O)cc2)NC(=O)CCS)CCCCC1)C(=O)N[C@@H](CC(N)=O)C(=O)N[C@@H](CS)C(=O)N1CCC[C@H]1C(=O)N[C@@H](CCCN=C(N)N)C(=O)NCC(N)=O | – | ~25 | ~0.8 | 0.34 | <0.04 | –
7 | NC(=O)CC[C@H](NC(=O)[C@H](Cc1ccccc1)NC(=O)C1(NC(=O)[C@@H](N)CS)CCCCC1)C(=O)N[C@@H](CC(N)=O)C(=O)N[C@@H](CS)C(=O)N1CCC[C@H]1C(=O)N[C@@H](CCCN=C(N)N)C(=O)NCC(N)=O | ~2510 | ~9300 | – | 56.6 | – | Activity (Rattus norvegicus [8]): <900 IU/mg
8 | NC(=O)CC[C@H](NC(=O)C1(NC(=O)[C@H](Cc2ccc(O)cc2)NC(=O)[C@@H](N)CS)CCCCC1)C(=O)N[C@@H](CC(N)=O)C(=O)N[C@@H](CS)C(=O)N1CCC[C@H]1C(=O)N[C@@H](CCCN=C(N)N)C(=O)NCC(N)=O | – | ~1.4 | ~0.1 | 0.24 | 0 | –
9 | NC(=O)CC[C@H](NC(=O)[C@H](Cc1ccccc1)NC(=O)C1(NC(=O)CCS)CCCCC1)C(=O)N[C@@H](CC(N)=O)C(=O)N[C@@H](CS)C(=O)N1CCC[C@H]1C(=O)N[C@@H](CCCN=C(N)N)C(=O)NCC(N)=O | 794 | ~50000 | ~4500 | 17.2 | 0.71 | –
10 | NC(=O)CC[C@H](NC(=O)[C@H](Cc1ccccc1)NC(=O)C1(NC(=O)[C@@H](N)CS)CCCCC1)C(=O)N[C@@H](CC(N)=O)C(=O)N[C@@H](CS)C(=O)N1CCC[C@H]1C(=O)N[C@H](CCCN=C(N)N)C(=O)NCC(N)=O | ~2000 | ~9300 | – | – | – | Activity (Rattus norvegicus [8]): <900 IU/mg; Kb (Rattus norvegicus [2]): ~1580 nM
11 | NC(=O)CC[C@H](NC(=O)[C@H](Cc1ccccc1)NC(=O)C1(NC(=O)CC2(S)CCCCC2)CCCCC1)C(=O)N[C@@H](CC(N)=O)C(=O)N[C@@H](CS)C(=O)N1CCC[C@H]1C(=O)N[C@H](CCCN=C(N)N)C(=O)NCC(N)=O | 47.9 | – | <4 | – | – | Kb (Rattus norvegicus [2]): 234 nM
12 | NC(=O)CC[C@H](NC(=O)[C@H](Cc1ccccc1)NC(=O)[C@H](Cc1ccc(O)cc1)NC(=O)[C@@H](N)CS)C(=O)N[C@@H](CC(N)=O)C(=O)N[C@@H](CS)C(=O)N1CCC[C@H]1C(=O)N[C@H](CCCN=C(N)N)C(=O)NCC(N)=O | – | – | – | 4.1 | 0.4 | Activity (Rattus norvegicus [9]): <257 IU/mg
13 | CC(C)[C@H](NC(=O)C1(NC(=O)[C@H](Cc2ccc(O)cc2)NC(=O)CCS)CCCCC1)C(=O)N[C@@H](CC(N)=O)C(=O)N[C@@H](CS)C(=O)N1CCC[C@H]1C(=O)N[C@H](CCCN=C(N)N)C(=O)NCC(N)=O | – | 4500 | 450 | 0 | 0 | –
14 | NC(=O)CC[C@H](NC(=O)[C@H](Cc1ccccc1)NC(=O)C1(NC(=O)CC2(S)CCCCC2)CCCCC1)C(=O)N[C@@H](CC(N)=O)C(=O)N[C@@H](CS)C(=O)N1CCC[C@H]1C(=O)N[C@@H](CCCN=C(N)N)C(=O)NCC(N)=O | 46.8 | ~1.4 | ~0.1 | – | – | Kb (Rattus norvegicus [2]): 55 nM
15 | NC(=O)CC[C@H](NC(=O)[C@H](Cc1ccccc1)NC(=O)[C@H](Cc1ccc(O)cc1)NC(=O)CCS)C(=O)N[C@@H](CC(N)=O)C(=O)N[C@@H](CS)C(=O)N1CCC[C@H]1C(=O)N[C@@H](CCCN=C(N)N)C(=O)NCC(N)=O | – | – | – | – | – | Activity (Rattus norvegicus [10]): <370 IU/mg; Activity (Rattus norvegicus [11]): <63 IU/mg; Activity (Rattus norvegicus [12]): <1745 IU/mg
16 | CC(C)[C@H](NC(=O)[C@H](Cc1ccccc1)NC(=O)[C@H](Cc1ccc(O)cc1)NC(=O)[C@@H](N)CS)C(=O)N[C@@H](CC(N)=O)C(=O)N[C@@H](CS)C(=O)N1CCC[C@H]1C(=O)N[C@@H](CCCN=C(N)N)C(=O)NCC(N)=O (H-CYFVNCPRG-NH2) | – | – | 738 | 32 | – | –
17 | CC(C)[C@H](NC(=O)C1(NC(=O)[C@H](Cc2ccc(O)cc2)NC(=O)[C@@H](N)CS)CCCCC1)C(=O)N[C@@H](CC(N)=O)C(=O)N[C@@H](CS)C(=O)N1CCC[C@H]1C(=O)N[C@@H](CCCN=C(N)N)C(=O)NCC(N)=O (H-CY[Ac6c]VNCPRG-NH2) | – | – | <0.4 | 0 | 0 | –
18 | CC(C)[C@H](NC(=O)[C@H](Cc1ccccc1)NC(=O)C1(NC(=O)[C@@H](N)CS)CCCCC1)C(=O)N[C@@H](CC(N)=O)C(=O)N[C@@H](CS)C(=O)N1CCC[C@H]1C(=O)N[C@@H](CCCN=C(N)N)C(=O)NCC(N)=O (H-C[Ac6c]FVNCPRG-NH2) | 126 | ~23000 | ~2300 | 0.9 | – | –
19 | NC(=O)CC[C@H](NC(=O)[C@H](Cc1ccccc1)NC(=O)[C@H](Cc1ccc(O)cc1)NC(=O)CC1(S)CCCCC1)C(=O)N[C@@H](CC(N)=O)C(=O)N[C@@H](CS)C(=O)N1CCC[C@H]1C(=O)N[C@@H](CCCN=C(N)N)C(=O)NCC(N)=O ({Cyclohexylacetyl(1-SH)}-YFQNCPRG-NH2) | – | – | 0.03 | – | – | Kb (Rattus norvegicus [2]): 4.47 nM
20 | CC(C)[C@H](NC(=O)C1(NC(=O)[C@H](Cc2ccc(O)cc2)NC(=O)CC2(S)CCCCC2)CCCCC1)C(=O)N[C@@H](CC(N)=O)C(=O)N[C@@H](CS)C(=O)N1CCC[C@H]1C(=O)N[C@@H](CCCN=C(N)N)C(=O)NCC(N)=O ({Cyclohexylacetyl(1-SH)}-Y[Ac6c]VNCPRG-NH2) | ≥ 1000 | – | <4 | 0 | – | –
21 | N=C(N)NCCC[C@H](NC(=O)[C@@H]1CCCN1C(=O)[C@@H]1CSSC[C@H](N)C(=O)N[C@@H](Cc2ccc(O)cc2)C(=O)N[C@@H](Cc2ccccc2)C(=O)N[C@@H](CCC(N)=O)C(=O)N[C@@H](CC(N)=O)C(=O)N1)C(=O)NCC(N)=O [VASOPRESSIN] | – | – | 465 | 412 | 17 | –

Source: ChEMBL document CHEMBL1139434, “Highly potent 1-aminocyclohexane-1-carboxylic acid substituted V2 agonists of arginine vasopressin” (J Med Chem, 2004)
